Data on 21 compounds can be found in ChEMBL document CHEMBL1155008, “Brassinosteroids: synthesis and activity of some fluoro analogues” (J Med Chem, 2008).

One experiment relates to CCRF-CEM. The experiment can be described thus: Cytotoxicity against human CEM cells assessed as cell survival after 72 hrs by calcein-AM assay. The class given is functional, cell-based. An outline of the steps: (§1)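 Cells grown in DMEM with 10% fetal calf serum, 4 mM glutamine, penicillin/streptomycin, 37 °C, 5% CO2. Seeded at about 1.25 × 10^5 cells/mL and stabilised 3 h. Six 4-fold dilutions added from DMSO stocks, highest usually 50 µM, DMSO ≤0.6% final. After 72 h, calcein AM for 1 h, fluorescence read. Triplicates, ≥3 repeats; IC50 from dose-response curves.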

The subject of a further experiment is MCF7. Kind of experiment: Cytotoxicity against human MCF7 cells assessed as cell survival after 72 hrs by calcein-AM assay. Conditions: MCF7, 72 h. In kind it is functional, cell-based. In short, it runs like this: as §1
Another experiment concerns RPMI-8226. The experiment can be described thus: Cytotoxicity against human RPMI 8226 cells assessed as cell survival after 72 hrs by calcein-AM assay. The class given is functional, cell-based. Conditions: RPMI-8226, 72 h. An outline of the steps:
as §1

A further experiment relates to BJ. The experiment can be described thus: Cytotoxicity against human BJ cells assessed as cell survival after 72 hrs by calcein-AM assay. In kind it is cell-based. In short, it runs like this: as §1
The subject of a further experiment is Phaseolus vulgaris. Kind of experiment: Phyto activity in Phaseolus vulgaris cv. Pinto assessed as prolongation of the second internode after 5 days by brassinolide-type activity assay. In kind it is functional. An outline of the steps: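 Bean seedlings germinated 2 days, grown in perlite with diluted Hoagland solution (pH 5.7) at 25-27 °C under 16/8 h light. Seven-day-old plants with 2 mm second internodes received compound in 5 µL lanolin at the bract scar; controls got lanolin alone. ≥7 plants per experiment, ≥3 repeats. Internode length measured after 5 days, difference from control.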

SMILES strings stand for the structures.

As to `C[C@]12CC[C@H]3[C@@H](CC(=O)[C@@]4(F)C[C@@H](O)[C@@H](O)C[C@]34C)[C@@H]1CC[C@@H]2O`, the IC50 was more than 50 µM in the experiment on CCRF-CEM, more than 50 µM with MCF7, 45.4 µM in the experiment with RPMI-8226 and more than 50 µM in the experiment with BJ. The Activity in the experiment on Phaseolus vulgaris is reported as 21.8 mm.

As to `CC(C)[C@@H](C)/C=C/[C@@H](C)[C@H]1CC[C@H]2[C@@H]3CC(=O)[C@H]4C[C@H](F)CC[C@]4(C)[C@H]3CC[C@]12C`, the IC50 in the experiment on CCRF-CEM, with MCF7, with RPMI-8226 and in the experiment on BJ was more than 50 µM throughout. In the experiment on Phaseolus vulgaris, the Activity was 9.9 mm.

Regarding `CC(=O)O[C@H]1CC[C@H]2[C@@H]3CC(=O)[C@@]4(F)C[C@H](F)CC[C@]4(C)[C@H]3CC[C@]12C`, the half-maximal inhibitory concentration (IC50) with CCRF-CEM is 42.9 µM; with MCF7, more than 50 µM; with RPMI-8226 it was more than 50 µM; in the experiment with BJ, more than 50 µM. Moreover, the Activity in the experiment with Phaseolus vulgaris was 19.8 mm.

Turning to `C[C@]12CC[C@H]3[C@@H](CC(=O)[C@@]4(F)C[C@@H](O)CC[C@]34C)[C@@H]1CC[C@@H]2O`, the IC50 in the experiment on CCRF-CEM, in the experiment on MCF7, in the experiment with RPMI-8226 and with BJ was more than 50 µM throughout. In addition, the Activity in the experiment on Phaseolus vulgaris came out at 16.9 mm.

Turning to `CC(=O)O[C@H]1CC[C@H]2[C@@H]3CC(=O)[C@@]4(F)C[C@H](O)[C@H](O)C[C@]4(C)[C@H]3CC[C@]12C`, the IC50 with CCRF-CEM, in the experiment on MCF7, in the experiment on RPMI-8226 and with BJ was more than 50 µM in each case. The Activity with Phaseolus vulgaris is 12.3 mm.

Turning to `CC(C)[C@@H](C)[C@@H](O)[C@H](O)[C@@H](C)[C@H]1CC[C@H]2[C@@H]3CC(=O)[C@H]4C[C@H](F)CC[C@]4(C)[C@H]3CC[C@]12C`, the IC50 in the experiment with CCRF-CEM is 13.8 µM; in the experiment on MCF7, 25.7 µM; with RPMI-8226 it was 23.5 µM; in the experiment on BJ it was 45.9 µM. In addition, in the experiment on Phaseolus vulgaris, the Activity amounted to 13.2 mm.

Consider `C[C@]12CC[C@@H](F)C[C@@H]1C(=O)C[C@@H]1[C@@H]2CC[C@]2(C)[C@@H](O)CC[C@@H]12`, for which the IC50 with CCRF-CEM, in the experiment on MCF7, with RPMI-8226 and with BJ was more than 50 µM each time. Further, the Activity in the experiment on Phaseolus vulgaris is 5.9 mm.

As for `CC[C@@H](C(C)C)[C@@H](O)[C@H](O)[C@@H](C)[C@H]1CC[C@H]2[C@@H]3CC(=O)[C@H]4C[C@H](O)[C@H](O)C[C@]4(C)[C@H]3CC[C@]12C`, the IC50 with MCF7 was more than 50 µM; in the experiment on RPMI-8226, 26 µM; in the experiment on BJ it was more than 50 µM.

With `CC(=O)O[C@H]1CC[C@H]2[C@@H]3CC(=O)[C@@]4(F)C[C@@H](O)[C@@H](O)C[C@]4(C)[C@H]3CC[C@]12C`, the half-maximal inhibitory concentration (IC50) in the experiment with CCRF-CEM, with MCF7, with RPMI-8226 and in the experiment with BJ was more than 50 µM each time. Moreover, in the experiment on Phaseolus vulgaris, the Activity was 21.4 mm.

On to `C[C@]12CC[C@@H](F)C[C@@H]1C(=O)C[C@@H]1[C@@H]2CC[C@]2(C)C(=O)CC[C@@H]12`, for which the IC50 in the experiment on CCRF-CEM, in the experiment on MCF7, in the experiment with RPMI-8226 and in the experiment on BJ was more than 50 µM each time. The Activity in the experiment with Phaseolus vulgaris was 14.9 mm.

In the case of `C[C@]12CC[C@@H](F)C[C@@H]1C(=O)C[C@@H]1[C@@H]2CC[C@]2(C)[C@@H](OC(=O)c3ccccc3)CC[C@@H]12`, the IC50 with CCRF-CEM, with MCF7, in the experiment with RPMI-8226 and with BJ was more than 50 µM throughout. Besides, the Activity with Phaseolus vulgaris was 0.8 mm.

As for `C[C@]12CC[C@H]3[C@@H](CC(=O)[C@@]4(F)C[C@H](O)CC[C@]34C)[C@@H]1CC[C@@H]2O`, the IC50 in the experiment with CCRF-CEM, in the experiment with MCF7, in the experiment on RPMI-8226 and with BJ was more than 50 µM throughout. Further, the Activity in the experiment on Phaseolus vulgaris is 43.4 mm.

`CC(=O)O[C@H]1CC[C@H]2[C@@H]3CC(=O)[C@@]4(F)CC=CC[C@]4(C)[C@H]3CC[C@]12C`: the IC50 with CCRF-CEM, in the experiment on MCF7, in the experiment with RPMI-8226 and with BJ was more than 50 µM each time. Also, in the experiment on Phaseolus vulgaris, the Activity stood at 21.8 mm.

With `C[C@]12CC[C@H]3[C@@H](CC(=O)[C@@]4(F)C[C@H](F)CC[C@]34C)[C@@H]1CC[C@@H]2O`, the IC50 in the experiment with CCRF-CEM, in the experiment with MCF7, with RPMI-8226 and in the experiment on BJ was more than 50 µM each time. Also, the Activity in the experiment with Phaseolus vulgaris stood at 18.4 mm.

For the compound `CC(=O)O[C@H]1CC[C@H]2[C@@H]3CC(=O)[C@@]4(F)C[C@H](O)CC[C@]4(C)[C@H]3CC[C@]12C`, the IC50 in the experiment on CCRF-CEM, in the experiment on MCF7, with RPMI-8226 and in the experiment on BJ was more than 50 µM throughout. The Activity in the experiment on Phaseolus vulgaris is recorded as 21.4 mm.

With `CC(C)[C@@H](C)/C=C/[C@@H](C)[C@H]1CC[C@H]2[C@@H]3CC(=O)[C@H]4C[C@@H](O)CC[C@]4(C)[C@H]3CC[C@]12C`, the IC50 in the experiment with CCRF-CEM was 26.4 µM; with MCF7 it was 40.4 µM; with RPMI-8226, 27 µM; in the experiment on BJ, 42 µM. In addition, the Activity in the experiment with Phaseolus vulgaris is given as 9.4 mm.

Regarding `CC(C)[C@@H](C)[C@H](O)[C@@H](O)[C@@H](C)[C@H]1CC[C@H]2[C@@H]3CC(=O)[C@H]4C[C@H](F)CC[C@]4(C)[C@H]3CC[C@]12C`, the IC50 is 13.8 µM in the experiment with CCRF-CEM, 25.7 µM with MCF7, 23.5 µM in the experiment with RPMI-8226 and 45.9 µM in the experiment with BJ. Further, in the experiment on Phaseolus vulgaris, the Activity amounted to 13.2 mm.

For the compound `C[C@]12CC[C@H]3[C@@H](CC(=O)[C@@]4(F)CC=CC[C@]34C)[C@@H]1CC[C@@H]2O`, the IC50 in the experiment on CCRF-CEM, in the experiment with MCF7, in the experiment on RPMI-8226 and in the experiment with BJ was more than 50 µM throughout. Moreover, the Activity in the experiment on Phaseolus vulgaris is reported as 13.6 mm.

On to `CC(=O)O[C@H]1CC[C@H]2[C@@H]3CC(=O)[C@@]4(F)C[C@@H](O)CC[C@]4(C)[C@H]3CC[C@]12C`, for which the IC50 in the experiment on CCRF-CEM, in the experiment on MCF7, in the experiment with RPMI-8226 and with BJ was more than 50 µM in each case. Further, the Activity with Phaseolus vulgaris came out at 17.1 mm.

Consider `C[C@]12CC[C@H](O)C[C@@H]1C(=O)C[C@@H]1[C@@H]2CC[C@]2(C)[C@@H](OC(=O)c3ccccc3)CC[C@@H]12`, for which the IC50 in the experiment with CCRF-CEM, in the experiment with MCF7, in the experiment with RPMI-8226 and in the experiment on BJ was more than 50 µM throughout. Moreover, in the experiment on Phaseolus vulgaris, the Activity is 3.8 mm.

Turning to `C[C@]12CC[C@H]3[C@@H](CC(=O)[C@@]4(F)C[C@H](O)[C@H](O)C[C@]34C)[C@@H]1CC[C@@H]2O`, the IC50 in the experiment on CCRF-CEM, with MCF7, in the experiment with RPMI-8226 and with BJ was more than 50 µM in each case. Also, the Activity in the experiment on Phaseolus vulgaris is reported as 19.5 mm.
